Molecules are shown by their SMILES. Square brackets hold non-standard residues; d marks the D form. Peptide text beside a SMILES is read from it. pGlu = O=C1CC[C@@H](C(=O)O)N1

Data set [1] is filed under the species Rattus norvegicus. Kind of data set: Tested in vitro for LH release from cultured rat pituitary cells, activity is expressed as pD2 value. Type of data set: functional, Pituitary gland cell. In short, it runs like this: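 Cultured rat pituitary cells; LH release measured across agonist concentrations; pD2 = negative log of agonist concentration giving 50% of maximal LH release.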

In the next data set the test system is chymotrypsin. Kind of data set: Chymotrypsin degradation half-life was determined. Type of data set: ADME.
Data set [2] in a line: Clearance in rat after iv dose (100 ug/kg). Type of data set: ADME, organism-based. Conditions: in vivo, 0.1 mg/kg. The gist of the method: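 Castrate male rats given 100 μg/kg iv bolus; blood sampled over 6 h with EDTA anticoagulant. Plasma levels by RIA with antibody recognizing C-terminal Leu-Arg-Pro-NHEt or Leu-Arg-Pro-GlyNH₂ (rabbit antisera C-402 with [125I-Tyr⁵]leuprolide tracer, or 5328W with [125I-Tyr⁵,DLys⁶]LHRH). AUC by trapezoidal rule; whole-body clearance = dose/AUC, mL/min per kg.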

For data set [3], the species on record is Rattus norvegicus. Kind of data set: Intestinal stability against rat jejunum sac, activity is expressed as T1/2. Type of data set: functional. In short, it runs like this: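 Rat jejunal sac in vitro; T1/2 taken as time, in min, for lumenal compound concentration to fall by 50%.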

In the data set filed under Rattus norvegicus [1], `CC(C)C[C@H](NC(=O)[C@@H](Cc1ccc2ccccc2c1)NC(=O)[C@H](Cc1ccc(O)cc1)NC(=O)[C@H](CO)NC(=O)[C@H](Cc1cccc2ccccc12)NC(=O)[C@H](Cc1c[nH]cn1)NC(=O)[C@@H]1CCC(=O)N1)C(=O)N[C@@H](CCCN=C(N)N)C(=O)N1CCC[C@H]1C(=O)NCC(N)=O` had a pD2 of 11.55.

In the case of `CCNC(=O)[C@@H]1CCCN1C(=O)[C@H](CCCN=C(N)N)NC(=O)[C@H](CC(C)C)NC(=O)[C@@H](CC(C)C)N(C)C(=O)[C@H](Cc1ccc(O)cc1)NC(=O)[C@H](CO)NC(=O)[C@H](Cc1c[nH]c2ccccc12)NC(=O)[C@H](Cc1cnc[nH]1)NC(=O)[C@@H]1CCC(=O)N1`, in the data set with chymotrypsin, the half-life worked out at 1 min. In data set [2], this compound yielded a clearance of 21 mL/min/kg.

In the data set filed under Rattus norvegicus [3], `CCNC(=O)[C@@H]1CCCN1C(=O)[C@H](CCCN=C(N)N)NC(=O)C(CC(C)C)NC(=O)C(CC(C)C)NC(=O)[C@H](Cc1ccc(O)cc1)NC(=O)[C@H](CO)NC(=O)[C@H](Cc1c[nH]c2ccccc12)NC(=O)[C@H](Cc1c[nH]cn1)N(C)C(=O)[C@@H]1CCC(=O)N1` (stereo in doubt) [listing 1 of 3 here] yielded a T1/2 of 48 min.

`CCNC(=O)[C@@H]1CCCN1C(=O)[C@H](CCCN=C(N)N)NC(=O)[C@H](CC(C)C)NC(=O)[C@@H](CC(C)C)NC(=O)[C@H](Cc1ccc(O)cc1)N(C)C(=O)[C@H](CO)NC(=O)[C@H](Cc1c[nH]c2ccccc12)NC(=O)[C@H](Cc1cnc[nH]1)NC(=O)[C@@H]1CCC(=O)N1` came in with a half-life in the data set on chymotrypsin greater than 60 min. In data set [2], this compound displayed a clearance of 8.2 mL/min/kg.

In the data set on chymotrypsin, `CCNC(=O)[C@@H]1CCCN1C(=O)[C@H](CCCN=C(N)N)NC(=O)C(CC(C)C)NC(=O)C(CC(C)C)NC(=O)[C@H](Cc1ccc(O)cc1)NC(=O)[C@H](CO)NC(=O)[C@H](Cc1c[nH]c2ccccc12)NC(=O)[C@H](Cc1c[nH]cn1)N(C)C(=O)[C@@H]1CCC(=O)N1` (stereo in doubt) [listing 2 of 3 here] gave a half-life of 7 min. Further, in data set [2], the clearance is 7.16 mL/min/kg.

The compound `CCNC(=O)[C@@H]1CCCN1C(=O)[C@H](CCCN=C(N)N)NC(=O)[C@H](CC(C)C)NC(=O)[C@@H](Cc1c[nH]c2ccccc12)NC(=O)[C@H](Cc1ccc(O)cc1)NC(=O)[C@H](CO)N(C)C(=O)[C@H](Cc1c[nH]c2ccccc12)NC(=O)[C@H](Cc1c[nH]cn1)NC(=O)[C@@H]1CCC(=O)N1` had a T1/2 in the data set filed under Rattus norvegicus [3] of 39.1 min.

Regarding `CCNC(=O)[C@@H]1CCCN1C(=O)[C@H](CCCN=C(N)N)NC(=O)[C@H](CC(C)C)NC(=O)[C@@H](Cc1c[nH]c2ccccc12)NC(=O)[C@H](Cc1ccc(O)cc1)N(C)C(=O)[C@H](CO)NC(=O)[C@H](Cc1c[nH]c2ccccc12)NC(=O)[C@H](Cc1c[nH]cn1)NC(=O)[C@@H]1CCC(=O)N1`, in data set [2], the clearance was 11.1 mL/min/kg. Also, the pD2 in the data set listed under Rattus norvegicus [1] is recorded as 10.55.

In turn, `CC(C)C[C@H](NC(=O)[C@@H](Cc1ccc2ccccc2c1)NC(=O)[C@H](Cc1ccc(O)cc1)NC(=O)[C@H](CO)NC(=O)[C@H](Cc1cccc2ccccc12)N(C)C(=O)[C@H](Cc1c[nH]cn1)NC(=O)[C@@H]1CCC(=O)N1)C(=O)N[C@@H](CCCN=C(N)N)C(=O)N1CCC[C@H]1C(=O)NCC(N)=O` had a pD2 in the data set filed under Rattus norvegicus [1] of 8.7.

`CC(C)C[C@@H](C(=O)N[C@@H](CCCN=C(N)N)C(=O)N1CCC[C@H]1C(=O)NCC(N)=O)N(C)C(=O)[C@@H](Cc1ccc2ccccc2c1)NC(=O)[C@H](Cc1ccc(O)cc1)NC(=O)[C@H](CO)NC(=O)[C@H](Cc1c[nH]c2ccccc12)NC(=O)[C@H](Cc1c[nH]cn1)NC(=O)[C@@H]1CCC(=O)N1` gave a pD2 in the data set filed under Rattus norvegicus [1] of 12.35.

`CCNC(=O)[C@@H]1CCCN1C(=O)[C@H](CCCN=C(N)N)NC(=O)[C@H](CC(C)C)NC(=O)[C@@H](Cc1c[nH]c2ccccc12)NC(=O)[C@H](Cc1ccc(O)cc1)NC(=O)[C@H](CO)NC(=O)[C@H](Cc1c[nH]c2ccccc12)NC(=O)[C@H](Cc1ccccc1)NC(=O)[C@@H]1CCC(=O)N1` ([pGlu]FWSY[dW]LRP-NHEt) registered a clearance in data set [2] of 28.8 mL/min/kg. Moreover, the T1/2 in the data set listed under Rattus norvegicus [3] came out at 10.8 min.

`CCNC(=O)[C@@H]1CCCN1C(=O)[C@H](CCCN=C(N)N)NC(=O)[C@H](CC(C)C)NC(=O)[C@@H](Cc1c[nH]c2ccccc12)NC(=O)[C@H](Cc1ccc(O)cc1)NC(=O)[C@H](CO)N(C)C(=O)[C@H](Cc1c[nH]c2ccccc12)NC(=O)[C@H](Cc1cnc[nH]1)NC(=O)[C@@H]1CCC(=O)N1` returned a clearance in data set [2] of 19.9 mL/min/kg.

In data set [2], `CCNC(=O)[C@@H]1CCCN1C(=O)[C@H](CCCN=C(N)N)NC(=O)[C@H](CC(C)C)NC(=O)[C@@H](Cc1c[nH]c2ccccc12)NC(=O)[C@H](Cc1ccc(O)cc1)NC(=O)[C@H](CO)NC(=O)[C@H](Cc1cccc2ccccc12)N(C)C(=O)[C@H](Cc1c[nH]cn1)NC(=O)[C@@H]1CCC(=O)N1` gave a clearance of 15.1 mL/min/kg. Further, in the data set listed under Rattus norvegicus [1], the pD2 turned out to be 8.35.

Take `CCNC(=O)[C@@H]1CCCN1C(=O)[C@H](CCCN=C(N)N)NC(=O)[C@H](CC(C)C)NC(=O)[C@@H](Cc1c[nH]c2ccccc12)NC(=O)[C@H](Cc1ccc(O)cc1)NC(=O)[C@H](CO)NC(=O)[C@H](Cc1cccc2ccccc12)NC(=O)[C@H](Cc1c[nH]cn1)NC(=O)[C@@H]1CCC(=O)N1`: the pD2 in the data set listed under Rattus norvegicus [1] is given as 11.49.

Compound `CC(C)C[C@H](NC(=O)[C@@H](Cc1c[nH]c2ccccc12)NC(=O)[C@H](Cc1ccc(O)cc1)NC(=O)[C@H](CO)NC(=O)[C@H](Cc1c[nH]c2ccccc12)NC(=O)[C@H](Cc1c[nH]cn1)NC(=O)[C@@H]1CCC(=O)N1)C(=O)N[C@@H](CCCN=C(N)N)C(=O)N1CCC[C@H]1C(=O)N(C)CC(N)=O` yielded a clearance in data set [2] of 4.32 mL/min/kg. This compound gave a pD2 in the data set listed under Rattus norvegicus [1] of 10.05.

In the data set filed under Rattus norvegicus [1], `CCNC(=O)[C@@H]1CCCN1C(=O)[C@H](CCCN=C(N)N)NC(=O)C(CC(C)C)NC(=O)C(CC(C)C)NC(=O)[C@H](Cc1ccc(O)cc1)NC(=O)[C@H](CO)NC(=O)[C@H](Cc1c[nH]c2ccccc12)NC(=O)[C@H](Cc1c[nH]cn1)N(C)C(=O)[C@@H]1CCC(=O)N1` (stereo in doubt) [listing 3 of 3 here] came in with a pD2 of 8.22.

Consider `CCNC(=O)[C@@H]1CCCN1C(=O)[C@H](CCCN=C(N)N)NC(=O)[C@H](CC(C)C)NC(=O)[C@@H](CC(C)C)NC(=O)[C@H](Cc1ccc(O)cc1)N(C)C(=O)[C@H](CO)NC(=O)[C@H](Cc1c[nH]c2ccccc12)NC(=O)[C@H](Cc1c[nH]cn1)NC(=O)[C@@H]1CCC(=O)N1`, for which the T1/2 in the data set listed under Rattus norvegicus [3] was found to be 42 min.

With `CC(C)C[C@H](NC(=O)[C@@H](Cc1ccc2ccccc2c1)N(C)C(=O)[C@H](Cc1ccc(O)cc1)NC(=O)[C@H](CO)NC(=O)[C@H](Cc1c[nH]c2ccccc12)NC(=O)[C@H](Cc1c[nH]cn1)NC(=O)[C@@H]1CCC(=O)N1)C(=O)N[C@@H](CCCN=C(N)N)C(=O)N1CCC[C@H]1C(=O)NCC(N)=O`, the pD2 in the data set filed under Rattus norvegicus [1] was found to be 8.3.

The compound `CC(C)C[C@H](NC(=O)[C@@H](Cc1ccc2ccccc2c1)NC(=O)[C@H](Cc1ccc(O)cc1)NC(=O)[C@H](CO)NC(=O)[C@H](Cc1c[nH]c2ccccc12)NC(=O)[C@H](Cc1ccccc1)NC(=O)[C@@H]1CCC(=O)N1)C(=O)N[C@@H](CCCN=C(N)N)C(=O)N1CCC[C@H]1C(=O)NCC(N)=O` showed a pD2 in the data set filed under Rattus norvegicus [1] of 10.23.

`CCNC(=O)[C@@H]1CCCN1C(=O)[C@H](CCCN=C(N)N)NC(=O)[C@H](CC(C)C)NC(=O)[C@@H](CC(C)C)N(C)C(=O)[C@H](Cc1ccc(O)cc1)NC(=O)[C@H](CO)NC(=O)[C@H](Cc1c[nH]c2ccccc12)NC(=O)[C@H](Cc1c[nH]cn1)NC(=O)[C@@H]1CCC(=O)N1` returned a T1/2 in the data set filed under Rattus norvegicus [3] of 54 min. This compound returned a pD2 in the data set filed under Rattus norvegicus [1] of 9.61.

On to `CCNC(=O)[C@@H]1CCCN1C(=O)[C@H](CCCNC(=N)N)NC(=O)[C@H](CC(C)C)N(C)C(=O)[C@@H](Cc1c[nH]c2ccccc12)NC(=O)[C@H](Cc1ccc(O)cc1)NC(=O)[C@H](CO)NC(=O)[C@H](Cc1c[nH]c2ccccc12)NC(=O)[C@H](Cc1c[nH]cn1)NC(=O)[C@@H]1CCC(=O)N1` [LUTRELIN], for which the clearance in data set [2] was 19.5 mL/min/kg. In addition, the pD2 in the data set listed under Rattus norvegicus [1] is 10.7.

In the case of `CC(C)C[C@H](NC(=O)[C@@H](Cc1ccc2ccccc2c1)NC(=O)[C@H](Cc1ccc(O)cc1)NC(=O)[C@H](CO)NC(=O)[C@H](Cc1c[nH]c2ccccc12)NC(=O)[C@H](Cc1c[nH]cn1)NC(=O)[C@@H]1CCC(=O)N1)C(=O)N[C@@H](CCCN=C(N)N)C(=O)N1CCC[C@H]1C(=O)N(C)CC(N)=O`, the clearance in data set [2] came out at 3.55 mL/min/kg. Moreover, the pD2 in the data set listed under Rattus norvegicus [1] worked out at 11.87.

In data set [2], `CCNC(=O)[C@@H]1CCCN1C(=O)[C@H](CCCN=C(N)N)N(C)C(=O)[C@H](CC(C)C)NC(=O)[C@@H](Cc1c[nH]c2ccccc12)NC(=O)[C@H](Cc1ccc(O)cc1)NC(=O)[C@H](CO)NC(=O)[C@H](Cc1c[nH]c2ccccc12)NC(=O)[C@H](Cc1c[nH]cn1)NC(=O)[C@@H]1CCC(=O)N1` had a clearance of 25 mL/min/kg. The pD2 in the data set filed under Rattus norvegicus [1] was determined as 9.35.

`CCNC(=O)[C@@H]1CCCN1C(=O)[C@H](CCCN=C(N)N)NC(=O)[C@H](CC(C)C)NC(=O)[C@@H](CC(C)C)NC(=O)[C@H](Cc1ccc(O)cc1)NC(=O)[C@H](CO)NC(=O)[C@H](Cc1c[nH]c2ccccc12)NC(=O)[C@H](Cc1ccccc1)NC(=O)[C@@H]1CCC(=O)N1` ([pGlu]FWSY[dL]LRP-NHEt) came in with a clearance in data set [2] of 25.4 mL/min/kg. This compound registered a T1/2 in the data set filed under Rattus norvegicus [3] of 2.2 min.

In turn, `CCNC(=O)[C@@H]1CCCN1C(=O)[C@H](CCCNC(=N)N)NC(=O)[C@H](CC(C)C)NC(=O)[C@@H](Cc1c[nH]c2ccccc12)NC(=O)[C@H](Cc1ccc(O)cc1)NC(=O)[C@H](CO)NC(=O)[C@H](Cc1c[nH]c2ccccc12)NC(=O)[C@H](Cc1c[nH]cn1)NC(=O)[C@@H]1CCC(=O)N1` [DESLORELIN] registered a clearance in data set [2] of 34.3 mL/min/kg. In the data set filed under Rattus norvegicus [1], this compound registered a pD2 of 11.33.

For the compound `CC(C)C[C@H](NC(=O)[C@@H](Cc1ccc2ccccc2c1)NC(=O)[C@H](Cc1ccc(O)cc1)NC(=O)[C@H](CO)NC(=O)[C@H](Cc1c[nH]c2ccccc12)NC(=O)[C@H](Cc1c[nH]cn1)N(C)C(=O)[C@@H]1CCC(=O)N1)C(=O)N[C@@H](CCCN=C(N)N)C(=O)N1CCC[C@H]1C(=O)NCC(N)=O`, the clearance in data set [2] stood at 4.13 mL/min/kg. The compound also showed a pD2 in the data set listed under Rattus norvegicus [1] of 8.18.

The term half-life denotes how long it takes for the measured level to halve. As a reminder, the clearance is the rate of elimination divided by the concentration.

These data come from ChEMBL document CHEMBL1126585, “Effect of N-methyl substitution of the peptide bonds in luteinizing hormone-releasing hormone agonists” (J Med Chem, 1993).
